Published values collected from several papers.
Lines come from different studies, so protocols differ.
Target: Casein kinase I isoform gamma-2 (CSNK1G2, Homo sapiens, UniProt P78368)

| SMILES | effect on | action | method | concentration | endpoint | value |
| --- | --- | --- | --- | --- | --- | --- |
| C#Cc1cnc(Nc2ccnc(CO)c2)nc1Nc1ccccc1S(C)(=O)=NC#N (stereo not drawn) | cell-free assay |  |  | 1 µM | remaining signal | 65% |
| N#Cc1ccc2nc(Nc3ccc(N4CCOCC4)c(Cl)c3)[nH]c2c1 | thermal stability |  | DSF | 30 µM | ΔTm | 3.6 °C |
| CC#CC(=O)N1CCC[C@H]1c1nc(-c2ccc(C(=O)Nc3ccccn3)cc2)c2c(N)nccn12 | enzyme activity | inhibitor |  | 1 µM | inhibition | 9% |
| CN1CCN(C(=O)c2ccc(NC(=O)Nc3ccc(N(C)c4ccnc(Nc5ccc(CS(C)(=O)=O)cc5)n4)cc3)cc2)CC1 | binding |  |  | 1 µM | remaining binding | 100% |
| N#Cc1ccc(NC(=O)Nc2ccccc2)cc1 | cell-free assay |  | competition with immobilised ligand | 25 µM | remaining binding | 100% |
| CCCCC(=O)Nc1ccc(-c2ccc3ncn(CCC)c(=O)c3c2)cn1 | binding |  | competition with immobilised ligand | 0.5 µM | remaining binding | 91% |
| CO[C@@H]1[C@H](N(C)C(=O)c2ccccc2)C[C@H]2O[C@]1(C)n1c3ccccc3c3c4c(c5c6ccccc6n2c5c31)C(=O)NC4 | enzyme activity | inhibitor |  | 1 µM | inhibition | 4% |
| CC(C)S(=O)(=O)c1ccc2nccc(Nc3ccc4sc(C5CCCC5)nc4c3)c2c1 | enzyme activity | inhibitor |  | 1 µM | activity vs control | 100% |
| COc1ccc2oc(-c3ccc4nc(N)oc4c3)c/c(=N\c3ccccc3NC(=O)CCN)c2c1 | binding |  |  | 1 µM | remaining binding | 95% |
| Cc1cc(O)c(-c2ccc([C@@H](C)CN(C)C)cc2)c2c1[nH]c(=O)c1sccc12 | enzyme activity | inhibitor |  | 0.1 µM | inhibition | -6.66% |
| C[C@H]1CC[C@H](n2c3cnccc3c3cnc(Nc4ccc5c(n4)CCN(C(=O)CO)C5)nc32)CC1 | cell-free assay |  |  | 1 µM | remaining signal | 98% |
| C1=C/COCc2cc(ccc2OCCN2CCCC2)Nc2nccc(n2)-c2cccc(c2)COC/1 | cell-free assay |  |  | 0.1 µM | remaining signal | 92% |
